# Source: PubChem BioAssay (several laboratories)
# This is a sample that favours compounds with a hit; in the whole collection about 11% have one here.
# D1 mod: D1 dopamine receptor (human) allosteric modulation | B-score at 10 µM | actives 5.9% (n = 58,000) | HEK293 D1, CRE-luciferase, dopamine EC30 potentiation; actives deviate in either direction | P21728;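 active means luminescence count or its row- and column-corrected plate score outside the 99.7% band of the plate's sample wells, on either side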
# S1P1 ag-PAM: activates or potentiates agonism at human S1P1 receptor; actives 0.57% (n = 56,000); P21453; S1P1 CRE-bla cells, forskolin, beta-lactamase FRET, potentiator mode; S1P1 agonist co-added at EC20, 2 nM; 100% = saturating reference agonist, 0% = basal; activation, % at 9.5 µM;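 active means activation above a cutoff set at the mean activation of all tested compounds plus 3 SD, cut at about 54% in these data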;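 further: forskolin at 4 µM as EC80 and the EC20 agonist is SEW2871; 100% = SEW2871 at its EC100 plus forskolin at EC80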
# M1 ag: agonists of M1 muscarinic receptor. CHO-M1 cells, Fluo-4 calcium fluorescence, agonist mode; active compounds read high. B-score at 10 µM. actives 3% (n = 64,000). AID 626;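 active means fluorescence rise, raw or as B-score row- and column-corrected plate score, outside the 99.7% band of its plate's samples, either direction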
# M1 antag: M1 muscarinic receptor (rat) antagonism. B-score at 10 µM. AID 628. actives 3.4% (n = 64,000). CHO-M1 cells, Fluo-4 calcium, ACh EC80 antagonist mode; active compounds read low. P08482;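 active means calcium fluorescence response, raw or row-and-column corrected B-score, differing from the plate sample mean either way at a set confidence level, mostly lower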
# TNAP act DEA: activators of human TNAP at intermediate phosphate acceptor. purified TNAP, CDP-star luminescence, 100 mM DEA, 30 min; active compounds read high; scale: 0 levamisole-inhibited, 1 vehicle-only enzyme. 64,000 tested, under 10 active. activation factor at 20 µM. AID 813. P05186;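 active means activation factor of at least 2 at 20 µM, relative to controls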
# Target sequence (P05186 whole entry, looked up): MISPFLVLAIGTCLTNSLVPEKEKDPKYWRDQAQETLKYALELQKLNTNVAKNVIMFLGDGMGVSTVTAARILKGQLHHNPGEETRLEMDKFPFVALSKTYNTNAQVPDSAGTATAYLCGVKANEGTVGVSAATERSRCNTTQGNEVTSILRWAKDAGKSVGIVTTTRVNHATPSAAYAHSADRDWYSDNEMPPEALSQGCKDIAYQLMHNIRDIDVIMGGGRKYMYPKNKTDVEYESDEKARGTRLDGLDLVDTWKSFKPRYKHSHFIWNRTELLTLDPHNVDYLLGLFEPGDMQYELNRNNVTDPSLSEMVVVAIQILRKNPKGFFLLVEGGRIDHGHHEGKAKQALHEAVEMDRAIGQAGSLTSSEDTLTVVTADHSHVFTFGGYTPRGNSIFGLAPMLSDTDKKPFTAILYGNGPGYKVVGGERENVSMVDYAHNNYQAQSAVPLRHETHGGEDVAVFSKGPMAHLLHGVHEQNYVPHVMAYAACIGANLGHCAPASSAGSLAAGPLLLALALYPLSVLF
# S1P3 agonist: activates the human S1P3 receptor. Q99500. S1P3 NFAT-BLA reporter cells, agonism, FRET ratio; relative to 1 µM S1P, basal subtracted. activation, % at 4.5 µM. actives 0.1% (n = 60,000). AID 373;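 active means activation above the screen-wide mean plus 3 SD, cut at about 4.5% in these data, passing the limit was not always enough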
#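 Assay system: stable CHO line with human S1P3, Gα16, NFAT-BLA reporter; Detection: FRET β-lactamase substrate fluorescence, excitation 405 nm, 460/535 nm emission ratio, background-subtracted; Read-out: percent activation versus median 1 µM S1P response, basal-subtracted, per plate; Incubation: cells plated overnight, compound 4 h 37 °C, substrate 2 h RT.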
# M1 antag conf: M1 muscarinic receptor (rat) antagonism, confirmed; shares compounds with M1 antag; CHO-M1 cells, Fluo-4 calcium, ACh EC80 antagonism; active compounds read low; calcium response (max-min fluorescence) at 10 µM; actives 43% (n = 1,700);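 active means calcium response below the same-plate mean of wells given acetylcholine alone at its 80%-effect dose, minus 3 SD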;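 further: raw fluorescence intensity difference in arbitrary instrument units and not normalized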
# mGluR4 antag: acts on human mGluR4 in M1 antagonist selectivity test. shares compounds with M1 antag. CHO-mGluR4 calcium flux, Fluo-4 fluorescence, glutamate EC80; active compounds read low. actives 0.9% (n = 1,700). fluorescence response (max-min) at 10 µM;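 active means fluorescence response below the plate's average for near-maximal glutamate wells, less 3 SD of those wells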;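 further: raw unnormalized fluorescence span taken in the window right after glutamate addition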
# Starred values were filed as active, the others as inactive; . = no result shown.
SMILES,D1 mod,S1P1 ag-PAM,M1 ag,M1 antag,TNAP act DEA,S1P3 agonist,M1 antag conf,mGluR4 antag
Clc1c(CSc2nc3ccccc3o2)nc2sccn12,-1,.,-0.47,0.47,0.8,.,.,.
Cc1ccccc1C(=O)N1CCC(C(=O)Nc2ccc(F)cc2)CC1,0.37,.,0.19,-4.3*,0.9,-1,502,184
N#CC1=C(N)Oc2c(oc(CO)cc2=O)C12C(=O)Nc1ccc(Cl)cc12 (stereo not given),-0.23,-4,-0.6,0.8,0.9,0,.,.
CCCS(=O)(=O)N1CCCC(C(=O)N2CCN(c3ccccn3)CC2)C1 (stereo not given),1.8,-29,0.038,-2.6*,1,0,525,191
Cc1noc(C)c1CSc1ccc2ccccc2n1,0.053,18,-0.39,1.3,1,-1,.,.
CCn1c(=O)cc(OCC(=O)Nc2ccccc2N2CCN(C)CC2)c2ccccc21,-0.9,-59,-0.041,-2,0.9,0,.,.
Cc1oc(-c2ccccc2F)nc1CN1CCC(C(=O)NCc2ccco2)CC1,-0.3,13,0.47,-3.7*,1,0,566,219
CCOC(=O)C(C(=O)OCC)C(C)C#CCN1CCCCC1 (stereo not given),-0.053,-3,-0.54,-1.4,0.9,-1,.,.
C=CC(C)Sc1nc2c(c(=O)n(C)c(=O)n2C)n1Cc1ccccc1Cl (stereo not given),2,7,0.52,-4.5*,0.9,-1,594,265
COc1cccc2cc(C(=O)N3CCN(C45CC6CC(CC(C6)C4)C5)CC3)c(=O)oc12,-0.11,11,0.5,-1.8*,0.8,-1,412*,201
CCCc1[nH]nc2c1C(c1ccncc1)C(C#N)=C(N)O2 (stereo not given),-0.78,-28,0.096,-3.7*,0.8,-1,590,227
COCCNC(=O)CN1CCN(C(c2ccccc2)c2ccccc2)CC1,1.1,5,-0.85,-1.2*,1,0,569,250
COc1cc(C2C(C#N)=C(N)Oc3n[nH]c(-c4ccncc4)c32)cc(OC)c1OC (stereo not given),0.76,-5,-1.3,2,0.9,0,.,.
CC1c2nc3ccccc3n2C(CC(=O)NCc2ccccn2)C(=O)N1Cc1ccccc1 (stereo not given),-0.4,4,-0.75,0.38,0.9,0,.,.
CN1CCN(c2nc3nonc3nc2N2CCN(C)CC2)CC1,0.53,-15,-0.18,0.33,0.8,-1,.,.
CC(=O)c1cccc(N(CC(=O)O)S(C)(=O)=O)c1,-0.36,-11,0.41,1.1,1,0,.,.
CN(C)c1nc(Oc2ccc(/C=N/O)cc2)nc(N(C)C)n1,0.98,.,-2e-05,0.83,0.9,-1,.,.
CC(=O)Nc1cccc(NC(=O)CSc2nnc(Cc3cccn3C)n2CCc2ccccc2)c1,0.42,-17,0.1,-1.9*,0.9,0,641,228
Cc1noc(C)c1CSc1nc2ccccc2n1CCc1ccccc1,2,-45,0.39,-3.8*,0.8,0,572,239
CCCCC(CC)CNC(=O)C1CCCN(S(=O)(=O)c2cnc[nH]2)C1 (stereo not given),-0.41,0,0.63,0.97,0.8,0,.,.
O=C1CN(C(=O)c2ccc(Br)o2)C(c2ccc(F)cc2)c2cc(F)ccc2N1 (stereo not given),0.014,-9,2.2,1.3,.,0,.,.
CCCCOc1cccc(C(=O)Nc2ccc(N3CCN(CC)CC3)cc2)c1,-3.6*,-34,0.12,-16*,1,-1,36*,254
O=C(COC(=O)c1ccccc1Oc1ccccc1)NC1CCS(=O)(=O)C1 (stereo not given),0.38,10,0.053,-1.5*,0.8,1,617,236
CCc1nc(SCc2ccc(C(=O)OC)o2)c2c(=O)n(C)c(=O)n(C)c2n1,3.8,-8,-1,-6.7*,0.9,0,280*,226
